Laboratory results from ChEMBL document CHEMBL1143073, “Benzoic acid derivatives, acetophenones, and anti-inflammatory constituents from Melicope semecarpifolia” (J Nat Prod, 2008).
Converted amounts (≈) assume the structure as drawn. The source made the active and inactive calls. No cut-off for these calls is given here.

Experiments:
[1] = Antiinflammatory activity in human neutrophils assessed as inhibition of fMet-Leu-Phe/Cytochalasin B-induced elastase release; format: functional, cell-based; details: Neutrophil
How it was run: (§1)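 Human volunteer neutrophils (6 × 10^5/mL) prepared by dextran sedimentation, Ficoll Hypaque gradient and hypotonic lysis, kept in Ca2+-free HBSS pH 7.4 at 4 °C. Elastase substrate MeO-Suc-Ala-Ala-Pro-Val-p-nitroanilide 100 µM added; cells equilibrated 2 min at 37 °C, drug 5 min, then fMLP 100 nM/cytochalasin B 0.5 µg/mL stimulation. Absorbance at 405 nm monitored continuously; n = 4.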

[2] = Antiinflammatory activity in human neutrophils assessed as inhibition of fMet-Leu-Phe/Cytochalasin B-induced superoxide anion generation; format: functional, cell-based; details: Neutrophil
How it was run: (§2)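 Neutrophils isolated from venous blood of healthy adult volunteers (20–28 years) by dextran sedimentation, Ficoll Hypaque centrifugation and hypotonic erythrocyte lysis, >98% viable, held in Ca2+-free HBSS pH 7.4 at 4 °C. Cells given 0.5 mg/mL ferricytochrome c and 1 mM Ca2+, 37 °C 2 min, drug 5 min, cytochalasin B 1 µg/mL 3 min, then fMLP 100 nM 10 min. SOD-inhibitable (100 U/mL) reduction at 550 nm; n = 4.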

[3] = Antiinflammatory activity in human neutrophils assessed as inhibition of fMet-Leu-Phe/Cytochalasin B-induced elastase release at 10 ug/mL; format: functional, cell-based; details: Neutrophil; how it was run: as §1
[4] = Antiinflammatory activity in human neutrophils assessed as inhibition of fMet-Leu-Phe/Cytochalasin B-induced superoxide anion generation at 10 ug/mL; format: functional; details: Neutrophil; how it was run: as §2
Neutrophil [5] = experiment: Antiinflammatory activity in human neutrophils assessed as inhibition of superoxide anion generation at 10 ug/mL; format: functional, cell-based
How it was run: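 Healthy-volunteer neutrophils (dextran/Ficoll isolation, Ca2+-free HBSS pH 7.4) supplemented with 0.5 mg/mL ferricytochrome c and 1 mM Ca2+. Equilibrated 2 min at 37 °C, drug 5 min, cytochalasin B 1 µg/mL 3 min, then fMLP 100 nM 10 min. SOD-inhibitable ferricytochrome c reduction read at 550 nm with stirring, difference ± SOD (100 U/mL). Percent inhibition, n = 4.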

Neutrophil [6] = experiment: Antiinflammatory activity in human neutrophils assessed as inhibition of elastase release at 10 ug/mL; format: functional, cell-based
How it was run: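 Neutrophils from venous blood of healthy adult volunteers, isolated by dextran sedimentation, Ficoll Hypaque centrifugation and hypotonic erythrocyte lysis, kept in Ca2+-free HBSS pH 7.4 at 4 °C. Cells (6 × 10^5/mL) with MeO-Suc-Ala-Ala-Pro-Val-p-nitroanilide (100 µM), 2 min at 37 °C, drug 5 min, then fMLP (100 nM)/cytochalasin B (0.5 µg/mL). A405 monitored continuously. Percent inhibition, mean ± SEM, n = 4.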

Structure (SMILES) | IC50 [1] [µg/mL] | IC50 [2] | inhibition at 10 µg/mL [3] [%] | further results
COc1cc(O)c2c(=O)c(OC)c(-c3ccc(O)c(OC)c3)oc2c1 [PACHYPODOL] | 0.99 (≈ 2.88 µM) | 1 µg/mL | – | –
COc1cc(O)c2c(=O)c(OC)c(-c3ccc(OC)c(OC)c3)oc2c1 [RETUSIN] | 1.69 (≈ 4.72 µM) | 1.43 µg/mL | – | –
c1ccc2c(c1)[I+]c1ccccc1-2 [DIPHENYLENEIODONIUM] | – | 0.52 µM | – | –
O=S(=O)(F)Cc1ccccc1 [PHENYLMETHYLSULFONYLFLUORIDE] | – | – | – | IC50 [3]: 35.7 µM
CC[C@H](CC[C@@H](C)[C@H]1CC[C@H]2[C@@H]3C(=O)C=C4C[C@@H](O)CC[C@]4(C)[C@H]3CC[C@]12C)C(C)C | – | – | 7.48 | inhibition at 10 µg/mL [4]: 22.6%
CC(C)=CCC/C(C)=C/COc1cc(O)cc(O)c1C(=O)CO | 0.6 (≈ 1.87 µM) | 0.73 µg/mL | – | –
CC(C)=CCC/C(C)=C/COc1cc(O)c(C(=O)CO)c(O)c1 | 0.91 (≈ 2.84 µM) | 3.75 µg/mL | – | –
COc1cc(O)c2c(=O)c(OC)c(-c3ccc(O)cc3)oc2c1 [KUMATAKENIN] | 0.7 (≈ 2.23 µM) | 1.2 µg/mL | – | –
CC(=O)c1c(O)cc(O)cc1OC/C=C(\C)CCC=C(C)C | – | – | – | Activity (Neutrophil [5]): Active; Activity (Neutrophil [6]): Active
CC(=O)c1c(OC/C=C(\C)CCC=C(C)C)cc(O)c(C(=O)O)c1O | – | 8.02 µg/mL | 46.1 | –
CC(=O)c1c(O)cc(OC/C=C(\C)CCC=C(C)C)c2c1OC(C)(C)C=C2 | – | – | 27.4 | inhibition at 10 µg/mL [4]: 21.4%
CC(=O)c1c(O)cc(OC/C=C(\C)CCC=C(C)C)c(C(=O)O)c1O | 5.79 (≈ 16.6 µM) | 6.62 µg/mL | – | –
CC(=O)c1c(O)cc(OC/C=C(\C)CCC=C(C)C)c2c1OC(C)(C)[C@H](O)C2 | – | – | 28.7 | inhibition at 10 µg/mL [4]: 30.6%
CC(=O)c1c(O)cc(OC/C=C(\C)CCC=C(C)C)c2c1OC(C)(CCC=C(C)C)C=C2 (stereo unspecified) | – | – | 26.6 | inhibition at 10 µg/mL [4]: 23.2%
